Values after ≈ are worked out from the molar mass of the structure shown. Active and inactive are the calls of the source. The rule behind the calls is not given here.
How the values were obtained:
[1] = system: Staphylococcus aureus; experiment: Antibacterial activity against log-phase methicillin-resistant Staphylococcus aureus ATCC 33591 assessed as growth inhibition after 24 hrs by broth microdilution method; format: functional; details: ATCC 33591, 24 h
How it was run: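 CLSI broth microdilution; 10^5 CFU/mL log-phase bacteria in cation-adjusted Mueller-Hinton broth with 2% NaCl, two-fold serial dilutions from 64 to 0.031 μg/mL; aerobic incubation 24 h at 37 °C; growth read as OD600; MIC = lowest concentration giving ≥90% growth inhibition.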

[2] = system: Staphylococcus aureus; experiment: Antibacterial activity against log-phase methicillin-sensitive Staphylococcus aureus 8325-4 assessed as growth inhibition after 24 hrs by broth microdilution method; format: functional; details: 8325-4, 24 h
How it was run: (§1)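 CLSI broth microdilution. Log-phase bacteria at 10^5 CFU/mL with two-fold serial dilutions (64 to 0.031 μg/mL). S. aureus tested in cation-adjusted Mueller-Hinton broth; E. faecalis in brain–heart infusion broth. Aerobic incubation 24 h at 37 °C. OD600 read; MIC is the lowest concentration giving ≥90% growth inhibition.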

[3] = system: Enterococcus faecalis; experiment: Antibacterial activity against log-phase vancomycin-resistant Enterococcus faecalis ATCC 51575 assessed as growth inhibition after 24 hrs by broth microdilution method; format: functional; details: ATCC 51575, 24 h
How it was run: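 CLSI broth microdilution in brain–heart infusion broth; log-phase bacteria at 10^5 CFU/mL, two-fold serial dilutions 64 to 0.031 μg/mL; 24 h aerobic incubation at 37 °C; OD600 read-out; MIC taken as lowest concentration inhibiting growth ≥90%.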

[4] = system: Enterococcus faecalis; experiment: Antibacterial activity against log-phase vancomycin-sensitive Enterococcus faecalis ATCC 19433 assessed as growth inhibition after 24 hrs by broth microdilution method; format: functional; details: ATCC 19433, 24 h; how it was run: as §1
[5] = system: HEK293; experiment: Cytotoxicity against human HEK293 cells at 10 uM after 4 days by MTT assay; format: cell-based; details: hek293, 96 h
How it was run: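 MTT assay. HEK293 or MDCK cells kept at 37 °C, 5% CO2 in DMEM, seeded at 1500 cells per well. Continuous 4-day exposure to varying drug concentrations in triplicate wells, with a drug-free control. MTT read at end of day 4; IC50 determined.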

[6] = target: T1, Cell division protein FtsZ (Staphylococcus aureus) (UniProt P0A031); experiment: Induction of Staphylococcus aureus FtsZ polymerization at 40 ug/ml measured for 60 mins by microtiter plate-based light scattering assay in presence of GTP
T1 sequence (whole entry): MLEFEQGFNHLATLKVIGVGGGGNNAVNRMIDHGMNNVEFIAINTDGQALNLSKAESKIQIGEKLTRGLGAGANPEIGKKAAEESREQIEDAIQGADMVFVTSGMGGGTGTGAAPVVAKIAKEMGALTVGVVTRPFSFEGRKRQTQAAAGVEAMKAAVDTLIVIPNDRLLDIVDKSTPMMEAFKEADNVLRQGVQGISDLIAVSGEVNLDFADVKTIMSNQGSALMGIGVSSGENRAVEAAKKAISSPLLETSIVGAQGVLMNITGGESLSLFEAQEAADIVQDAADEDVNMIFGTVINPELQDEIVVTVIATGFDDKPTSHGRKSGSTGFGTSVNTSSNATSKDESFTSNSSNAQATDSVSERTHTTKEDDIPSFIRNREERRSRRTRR

[7] = target: T1, Cell division protein FtsZ (Staphylococcus aureus); experiment: Residual Staphylococcus aureus GTPase activity assessed as inorganic phosphate release upon GTP hydrolysis at 40 ug/ml preincubated for 10 mins before substrate addition measured after 2 hrs by malachite green based colorimetric analysis
[8] = target: T1, Cell division protein FtsZ (Staphylococcus aureus); experiment: Induction of Staphylococcus aureus FtsZ polymerization at 40 ug/ml measured for 60 mins by microtiter plate-based light scattering assay
How it was run: (§2)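 Turbidity assay. 10 μM SaFtsZ plus compound (0–40 μg/mL) in 50 mM Tris HCl pH 7.4, 50 mM KCl, 2 mM magnesium acetate, 5 mM CaCl2, pre-equilibrated 10 min at room temperature. Started by adding 1 mM GTP or FtsZ; A340 followed for 60 min at 25 °C. For polymer stability, 1 mM GDP added mid-run.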

[9] = target: T1, Cell division protein FtsZ (Staphylococcus aureus); experiment: Induction of Staphylococcus aureus FtsZ polymerization measured for 60 mins by microtiter plate-based light scattering assay; how it was run: as §2

## COc1cc2cc(-c3cccc(-c4ccccc4)c3)[n+](C)c(N(C)C)c2cc1OC.[I-]
[1]
  MIC90: 32 µg/mL
[2]
  MIC90: 8 µg/mL
[3]
  MIC90: 64 µg/mL
[4]
  MIC90: 64 µg/mL

## Cc1onc(-c2ccccc2)c1C(=O)N[C@@H]1C(=O)N2[C@@H]1SC(C)(C)[C@@H]2C(=O)O [OXACILLIN]
[1]
  MIC90: > 64 µg/mL
[2]
  MIC90: 0.06 µg/mL (≈ 0.149 µM)
[3]
  MIC90: > 64 µg/mL
[4]
  MIC90: 8 µg/mL (≈ 19.9 µM)

## COc1ccc2c(c[n+](C)c3c4cc5c(cc4ccc23)OCO5)c1OC [CHELERYTHRINE]
[1]
  MIC90: 4 µg/mL
[2]
  MIC90: 4 µg/mL
[3]
  MIC90: 32 µg/mL
[4]
  MIC90: 32 µg/mL

## COc1cc2cc(-c3cccc(-c4ccccc4)c3)nc(CN=C(N)N)c2cc1OC
[1]
  MIC90: 2 µg/mL (≈ 4.85 µM)
[2]
  MIC90: 2 µg/mL (≈ 4.85 µM)
[5]
  Activity: Non-toxic
[3]
  MIC90: 8 µg/mL (≈ 19.4 µM)
[4]
  MIC90: 8 µg/mL (≈ 19.4 µM)

## CN(C)[C@@H]1C(O)=C(C(N)=O)C(=O)[C@@]2(O)C(O)=C3C(=O)c4c(O)cccc4[C@@](C)(O)[C@H]3C[C@@H]12 [TETRACYCLINE]
[1]
  MIC90: 64 µg/mL (≈ 144 µM)
[2]
  MIC90: 0.06 µg/mL (≈ 0.135 µM)
[3]
  MIC90: > 64 µg/mL
[4]
  MIC90: 0.5 µg/mL (≈ 1.13 µM)

## COc1cc2cc(-c3cccc(C(C)(C)C)c3)[n+](C)c(C)c2cc1OC.[I-]
[1]
  MIC90: 16 µg/mL
[2]
  MIC90: 16 µg/mL
[3]
  MIC90: 64 µg/mL
[4]
  MIC90: 64 µg/mL

## COc1cc2cc(-c3cccc(C(C)(C)C)c3)nc(CCN=C(N)N)c2cc1OC
[6]
  Activity: Active
[7]
  residual activity: 66.5%
[8]
  Activity: Active
[9]
  Activity: Dose-dependent effect
[1]
  MIC90: 4 µg/mL (≈ 9.84 µM)
[2]
  MIC90: 4 µg/mL (≈ 9.84 µM)
[5]
  Activity: Non-toxic
[3]
  MIC90: 16 µg/mL (≈ 39.4 µM)
[4]
  MIC90: 16 µg/mL (≈ 39.4 µM)

## C[n+]1cc2c3c(ccc2c2ccc4cc5c(cc4c21)OCO5)OCO3 [SANGUINARIUM]
[1]
  MIC90: 2 µg/mL
[2]
  MIC90: 2 µg/mL
[3]
  MIC90: 16 µg/mL
[4]
  MIC90: 8 µg/mL

## COc1cc2cc(-c3cccc(C(C)(C)C)c3)nc(C)c2cc1OC
[8]
  Activity: inactive
[1]
  MIC90: > 64 µg/mL
[2]
  MIC90: > 64 µg/mL
[3]
  MIC90: > 64 µg/mL
[4]
  MIC90: > 64 µg/mL

## COc1cc(-c2cc3cc(OC)c(OC)c(OC)c3c(C)[n+]2C)cc(-c2ccc(-c3ccccc3)cc2)c1OC.[I-]
[2]
  MIC90: 1 µg/mL
[3]
  MIC90: 4 µg/mL

## COc1cc2cc(-c3cccc(-c4ccccc4)c3)nc(C)c2cc1OC
[1]
  MIC90: > 64 µg/mL
[2]
  MIC90: > 64 µg/mL
[3]
  MIC90: > 64 µg/mL
[4]
  MIC90: > 64 µg/mL

## COc1cc(-c2cc3cc(OC)c(OC)c(OC)c3c(C)n2)cc(-c2ccc(-c3ccccc3)cc2)c1OC
[1]
  MIC90: > 64 µg/mL
[2]
  MIC90: > 64 µg/mL
[3]
  MIC90: > 64 µg/mL
[4]
  MIC90: > 64 µg/mL

## COc1cc2cc(-c3cccc(-c4ccccc4)c3)[n+](C)c(C)c2cc1OC.[I-]
[1]
  MIC90: 32 µg/mL
[2]
  MIC90: 16 µg/mL
[3]
  MIC90: > 64 µg/mL
[4]
  MIC90: > 64 µg/mL

## COc1cc2cc(-c3cccc(C(C)(C)C)c3)nc(CN)c2cc1OC
[1]
  MIC90: 8 µg/mL (≈ 22.8 µM)
[2]
  MIC90: 4 µg/mL (≈ 11.4 µM)
[5]
  Activity: Non-toxic
[3]
  MIC90: 32 µg/mL (≈ 91.3 µM)
[4]
  MIC90: 32 µg/mL (≈ 91.3 µM)

## COc1cc2cc(-c3cccc(-c4ccccc4)c3)nc(CCN)c2cc1OC
[1]
  MIC90: 4 µg/mL (≈ 10.4 µM)
[2]
  MIC90: 4 µg/mL (≈ 10.4 µM)
[3]
  MIC90: > 64 µg/mL
[4]
  MIC90: 16 µg/mL (≈ 41.6 µM)

## COc1cc2cc(-c3cccc(-c4ccccc4)c3)[n+](C)cc2cc1OC.[I-]
[1]
  MIC90: 64 µg/mL
[2]
  MIC90: 16 µg/mL
[3]
  MIC90: > 64 µg/mL
[4]
  MIC90: > 64 µg/mL

From ChEMBL document CHEMBL2203109, “3-Phenyl substituted 6,7-dimethoxyisoquinoline derivatives as FtsZ-targeting antibacterial agents” (Bioorg Med Chem, 2012)
